Assay results as given in ChEMBL document CHEMBL3286180, “Efficacious inhaled PDE4 inhibitors with low emetic potential and long duration of action for the treatment of COPD” (J Med Chem, 2014).
Values after ≈ are worked out from the molar mass of the structure shown. Active and inactive are the calls of the source. No cut-off for these calls is given here.

Legend:
[1] = molecular target: 3',5'-cyclic-AMP phosphodiesterase 4B (Homo sapiens, UniProt Q07343); assay: Inhibition of human recombinant PDE4B using [3H]cAMP by packard topcount scintillation counting analysis
Sequence of 3',5'-cyclic-AMP phosphodiesterase 4B (Q07343 whole entry): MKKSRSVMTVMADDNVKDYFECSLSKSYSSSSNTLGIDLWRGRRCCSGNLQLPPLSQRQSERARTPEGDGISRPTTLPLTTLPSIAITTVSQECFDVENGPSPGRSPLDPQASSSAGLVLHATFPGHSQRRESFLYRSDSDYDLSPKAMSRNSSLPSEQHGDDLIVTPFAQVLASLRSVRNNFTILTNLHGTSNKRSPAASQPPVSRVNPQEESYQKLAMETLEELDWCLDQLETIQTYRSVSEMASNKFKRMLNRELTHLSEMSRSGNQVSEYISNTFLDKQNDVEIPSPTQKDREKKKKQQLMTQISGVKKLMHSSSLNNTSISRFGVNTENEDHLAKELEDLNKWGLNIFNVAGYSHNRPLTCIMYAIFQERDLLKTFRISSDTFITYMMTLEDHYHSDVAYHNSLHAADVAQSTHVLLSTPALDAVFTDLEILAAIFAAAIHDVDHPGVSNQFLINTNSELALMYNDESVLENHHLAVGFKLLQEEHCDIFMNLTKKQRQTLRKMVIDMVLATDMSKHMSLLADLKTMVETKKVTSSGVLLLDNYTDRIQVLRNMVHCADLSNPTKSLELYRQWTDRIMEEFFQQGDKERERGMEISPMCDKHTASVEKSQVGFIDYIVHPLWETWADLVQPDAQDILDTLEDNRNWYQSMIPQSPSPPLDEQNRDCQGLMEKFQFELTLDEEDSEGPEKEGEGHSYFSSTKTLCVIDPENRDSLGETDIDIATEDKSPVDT

PBMC = assay: Antiinflammatory activity in human PBMC assessed as inhibition of LPS-induced TNFalpha production after 20 hrs by fluorescence linked immunosorbant assay; assay type: functional, cell-based
[2] = Fraction unbound in human plasma; assay type: ADME, cell-free
[3] = Aqueous solubility of the compound at pH 7.4; assay type: physicochemical; conditions: aqueous medium
[4] = Lipophilicity, log D of the compound; assay type: physicochemical; conditions: octanol/water
[5] = Clearance in rat at 1 mg/kg, iv; assay type: ADME, organism-based; parameters: dose 1 mg/kg, route intravenous; conditions: in vivo
Method in brief: (§1)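 Rat pharmacokinetics were run at 1 mg/kg, given iv or by intratracheal instillation, with 2−3 animals per study.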

[6] = Volume of distribution at steady state in rat at 1 mg/kg, iv; assay type: ADME, organism-based; parameters: dose 1 mg/kg, route intravenous; conditions: in vivo, read-out: Vdss
[7] = Half life in rat at 1 mg/kg, iv; assay type: ADME, organism-based; parameters: dose 1 mg/kg, route intravenous; conditions: in vivo; method in brief: as §1
Cytochrome P450 3A4 = Cytochrome P450 3A4 (Homo sapiens, UniProt P08684); assay: Inhibition of CYP3A4 (unknown origin); assay type: ADME
Sequence of Cytochrome P450 3A4 (P08684 whole entry): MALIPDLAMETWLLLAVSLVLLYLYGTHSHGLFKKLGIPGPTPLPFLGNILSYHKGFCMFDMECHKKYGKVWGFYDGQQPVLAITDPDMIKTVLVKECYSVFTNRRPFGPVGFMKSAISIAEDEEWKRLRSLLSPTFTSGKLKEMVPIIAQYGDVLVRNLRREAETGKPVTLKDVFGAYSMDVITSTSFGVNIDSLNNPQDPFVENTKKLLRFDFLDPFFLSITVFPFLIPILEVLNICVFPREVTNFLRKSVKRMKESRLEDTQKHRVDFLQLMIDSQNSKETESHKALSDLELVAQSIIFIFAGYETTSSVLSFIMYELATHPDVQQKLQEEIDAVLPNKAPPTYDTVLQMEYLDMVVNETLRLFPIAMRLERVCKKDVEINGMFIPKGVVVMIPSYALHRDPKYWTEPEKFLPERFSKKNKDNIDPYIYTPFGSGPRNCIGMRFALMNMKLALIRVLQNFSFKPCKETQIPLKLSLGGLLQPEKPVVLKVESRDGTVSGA

Cytochrome P450 2C9 = Cytochrome P450 2C9 (Homo sapiens, UniProt P11712); assay: Inhibition of CYP2C9 (unknown origin); assay type: ADME
Sequence of Cytochrome P450 2C9 (P11712 whole entry): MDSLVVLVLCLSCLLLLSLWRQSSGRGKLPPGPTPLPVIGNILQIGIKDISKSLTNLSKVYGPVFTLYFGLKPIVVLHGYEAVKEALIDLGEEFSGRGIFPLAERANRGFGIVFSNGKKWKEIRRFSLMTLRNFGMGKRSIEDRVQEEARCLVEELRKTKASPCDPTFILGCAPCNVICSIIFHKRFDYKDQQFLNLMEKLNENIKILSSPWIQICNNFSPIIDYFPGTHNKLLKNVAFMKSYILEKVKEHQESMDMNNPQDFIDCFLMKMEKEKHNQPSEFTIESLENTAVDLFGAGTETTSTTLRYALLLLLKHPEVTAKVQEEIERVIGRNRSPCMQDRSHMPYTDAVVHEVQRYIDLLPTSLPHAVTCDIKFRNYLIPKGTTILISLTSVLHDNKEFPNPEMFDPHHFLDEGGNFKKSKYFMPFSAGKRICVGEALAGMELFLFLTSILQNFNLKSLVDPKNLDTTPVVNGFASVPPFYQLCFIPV

Cytochrome P450 2D6 = Cytochrome P450 2D6 (Homo sapiens, UniProt P10635); assay: Inhibition of CYP2D6 (unknown origin); assay type: ADME
Sequence of Cytochrome P450 2D6 (P10635 whole entry): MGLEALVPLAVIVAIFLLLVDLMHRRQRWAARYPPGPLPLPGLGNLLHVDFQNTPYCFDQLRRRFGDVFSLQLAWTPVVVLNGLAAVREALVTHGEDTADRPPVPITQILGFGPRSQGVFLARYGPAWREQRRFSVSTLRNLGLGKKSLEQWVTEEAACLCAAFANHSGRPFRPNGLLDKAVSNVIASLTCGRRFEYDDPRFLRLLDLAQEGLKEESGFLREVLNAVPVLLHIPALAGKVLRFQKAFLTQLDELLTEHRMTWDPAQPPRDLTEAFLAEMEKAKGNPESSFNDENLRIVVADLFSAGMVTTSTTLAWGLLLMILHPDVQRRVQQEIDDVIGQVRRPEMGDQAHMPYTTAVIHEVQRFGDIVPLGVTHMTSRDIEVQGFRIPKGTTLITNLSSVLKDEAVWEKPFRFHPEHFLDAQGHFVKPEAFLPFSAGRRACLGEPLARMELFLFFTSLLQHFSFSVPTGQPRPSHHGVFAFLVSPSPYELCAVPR

Cytochrome P450 1A2 = molecular target: T1, Cytochrome P450 1A2 (Homo sapiens, UniProt P05177); assay: Inhibition of CYP1A2 (unknown origin); assay type: ADME
T1 sequence (P05177 whole entry): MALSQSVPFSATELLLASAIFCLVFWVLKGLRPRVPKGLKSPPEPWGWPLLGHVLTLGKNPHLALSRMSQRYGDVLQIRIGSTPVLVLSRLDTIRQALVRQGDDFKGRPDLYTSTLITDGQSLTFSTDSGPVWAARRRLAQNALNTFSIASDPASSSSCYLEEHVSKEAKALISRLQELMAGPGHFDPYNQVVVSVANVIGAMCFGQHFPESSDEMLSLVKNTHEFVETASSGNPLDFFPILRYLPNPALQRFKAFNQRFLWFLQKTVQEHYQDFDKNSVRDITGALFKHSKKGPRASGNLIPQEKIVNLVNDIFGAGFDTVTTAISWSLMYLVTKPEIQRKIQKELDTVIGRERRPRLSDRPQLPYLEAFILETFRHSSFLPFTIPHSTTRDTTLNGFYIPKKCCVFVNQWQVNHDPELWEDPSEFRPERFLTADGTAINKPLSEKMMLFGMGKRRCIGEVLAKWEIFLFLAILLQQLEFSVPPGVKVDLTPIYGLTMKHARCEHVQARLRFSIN

Cytochrome P450 2C19 = Cytochrome P450 2C19 (Homo sapiens, UniProt P33261); assay: Inhibition of CYP2C19 (unknown origin); assay type: ADME
Sequence of Cytochrome P450 2C19 (P33261 whole entry): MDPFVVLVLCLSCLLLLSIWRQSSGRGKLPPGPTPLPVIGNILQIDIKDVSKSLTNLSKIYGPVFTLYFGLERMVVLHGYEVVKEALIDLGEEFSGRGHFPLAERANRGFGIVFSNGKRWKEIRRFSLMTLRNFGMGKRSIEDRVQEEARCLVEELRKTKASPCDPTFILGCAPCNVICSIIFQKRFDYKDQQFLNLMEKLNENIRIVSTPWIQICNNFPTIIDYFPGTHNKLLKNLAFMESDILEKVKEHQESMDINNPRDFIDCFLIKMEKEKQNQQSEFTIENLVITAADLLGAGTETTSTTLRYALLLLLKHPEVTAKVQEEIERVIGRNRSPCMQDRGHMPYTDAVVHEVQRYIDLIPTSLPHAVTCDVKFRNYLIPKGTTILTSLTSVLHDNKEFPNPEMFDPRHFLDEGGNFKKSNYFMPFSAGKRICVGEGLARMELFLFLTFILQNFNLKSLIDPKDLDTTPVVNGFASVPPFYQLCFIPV

Rattus norvegicus [8] = assay: Apparent volume of distribution in rat at 1 mg/kg, iv; assay type: ADME, organism-based; parameters: dose 1 mg/kg, route intravenous; conditions: in vivo; method in brief: as §1
Rattus norvegicus [9] = assay: Antiinflammatory activity in Sprague-Dawley rat assessed as inhibition of LPS-induced bronchoalveolar lavage neutrophils measured as LPS duration at 0.1 mg/ml, inhalation administered as nebulized suspension; assay type: functional, organism-based
Method in brief: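 Duration protocol: rats received a nose-only inhalation of nebulized aqueous compound solution 12 h before LPS challenge. Dose is expressed as mg/mL nebulizer concentration. Readout was LPS-induced pulmonary neutrophilia, with terminal lung concentration (nM) measured. Groups held 8−10 animals per treatment.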

Rattus norvegicus [10] = assay: Antiinflammatory activity in Sprague-Dawley rat assessed as inhibition of LPS-induced bronchoalveolar lavage neutrophils at 0.03 mg/ml, inhalation administered as nebulized suspension; assay type: functional, organism-based
Method in brief: (§2)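 Rats were given the compound as an aqueous nebulized aerosol by nose-only inhalation 30 min before LPS challenge. Dose is expressed as mg/mL nebulizer concentration. Lung neutrophilia was the readout, and terminal lung concentration (nM) was measured. Groups held 8−10 animals per treatment.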

Rattus norvegicus [11] = assay: Antiinflammatory activity in nasally dosed Sprague-Dawley rat assessed as inhibition of LPS-induced bronchoalveolar lavage neutrophils measured as nebulizer concentration administered as […]; assay type: functional
Method in brief: (§3)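 ED80 was derived from the nose-only nebulized-solution dose response in rats dosed 30 min before LPS challenge, with neutrophilia as the readout. ED80 is given as nebulizer concentration, as the matching terminal total lung concentration, and as lung deposited dose estimated from measured filter sample and terminal lung levels.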

Rattus norvegicus [12] = assay: Antiinflammatory activity in nasally dosed Sprague-Dawley rat assessed as inhibition of LPS-induced bronchoalveolar lavage neutrophils measured as lung concentration administered as […]; assay type: functional; method in brief: as §3
Rattus norvegicus [13] = assay: Antiinflammatory activity in nasally dosed Sprague-Dawley rat assessed as inhibition of LPS-induced bronchoalveolar lavage neutrophils measured as lung deposited dose administered as […]; assay type: functional; method in brief: as §3
Rattus norvegicus [14] = assay: Antiinflammatory activity in Sprague-Dawley rat assessed as inhibition of LPS-induced bronchoalveolar lavage neutrophils at 0.01 mg/ml, inhalation administered as nebulized suspension; assay type: functional; method in brief: as §2

Row | SMILES | IC50 [1] [nM] | IC50 (PBMC) [nM] | fraction unbound [2] | solubility [3] [µM] | logD [4] | other results
1 | O=C(N[C@H]1CC[C@@H](NC(=O)c2cc(F)cnc2Oc2cccc(-c3ccc(O)cc3CN3CCOCC3)c2)CC1)c1cncc(O)c1 | 2.51 | – | – | – | – | –
2 | Cc1cc(C(=O)N[C@H]2CC[C@@H](NC(=O)c3cc(F)cnc3Oc3cccc(-c4ccc(CCN5CCC(N6CCCC6)CC5)cc4)c3)CC2)nn1C | 0.0398 | 0.0316 | 0.042 | 120 (≈ 84.9 µg/mL) | 2.4 | clearance [5]: 74 mL/min/kg; Vd [6]: 44 L/kg; half-life [7]: 9 h; IC50 (Cytochrome P450 3A4): > 1000 nM; IC50 (Cytochrome P450 2C9): > 1000 nM; IC50 (Cytochrome P450 2D6): > 1000 nM; IC50 (Cytochrome P450 1A2): > 1000 nM; IC50 (Cytochrome P450 2C19): > 1000 nM; Vz/F (Rattus norvegicus [8]): 59 L/kg; inhibition (Rattus norvegicus [9]): Active
3 | C[C@@H]1CN(Cc2ccc(-c3cccc(Oc4ncc(F)cc4C(=O)N[C@H]4CC[C@@H](NC(=O)c5ncccc5O)CC4)c3)cc2)C[C@H](C)N1 | 0.126 | – | – | – | – | –
4 | Cc1cccc2nc(C(=O)N[C@H]3CC[C@@H](NC(=O)c4cc(F)cnc4Oc4cccc(-c5ccc(CN6C[C@@H](C)N[C@@H](C)C6)cc5)c4)CC3)cn12 | – | 0.126 | 0.012 | 460 (≈ 317 µg/mL) | 2.7 | clearance [5]: 61 mL/min/kg; Vd [6]: 14 L/kg; half-life [7]: 5.3 h; IC50 (Cytochrome P450 3A4): > 1000 nM; IC50 (Cytochrome P450 2C9): > 1000 nM; IC50 (Cytochrome P450 2D6): > 1000 nM; IC50 (Cytochrome P450 1A2): > 1000 nM; IC50 (Cytochrome P450 2C19): > 1000 nM; Vz/F (Rattus norvegicus [8]): 28 L/kg
5 | Cc1cc(C(=O)N[C@H]2CC[C@@H](NC(=O)c3cc(F)cnc3Oc3cccc(-c4ccc(O)c(CN5C[C@@H](C)N[C@@H](C)C5)c4)c3)CC2)nn1C | – | 0.0316 | 0.16 | 970 (≈ 650 µg/mL) | 2.3 | –
6 | Cc1csc(C(=O)N[C@H]2CC[C@@H](NC(=O)c3cc(F)cnc3Oc3cccc(-c4ccc(CN5C[C@@H](C)N[C@@H](C)C5)cc4)c3)CC2)n1 | 0.0316 | – | – | – | – | –
7 | Cc1cc(C(=O)N[C@H]2CC[C@@H](NC(=O)c3cc(F)cnc3Oc3cccc(-c4ccc(CCCN5C[C@@H](C)N[C@@H](C)C5)cc4)c3)CC2)nn1C | 0.02 | 0.0631 | 0.045 | 130 (≈ 88.6 µg/mL) | 2.6 | inhibition (Rattus norvegicus [10]): Active; clearance [5]: 68 mL/min/kg; Vd [6]: 21 L/kg; half-life [7]: 7 h; IC50 (Cytochrome P450 3A4): > 1000 nM; IC50 (Cytochrome P450 2C9): > 1000 nM; IC50 (Cytochrome P450 2D6): > 1000 nM; IC50 (Cytochrome P450 1A2): > 1000 nM; IC50 (Cytochrome P450 2C19): > 1000 nM; Vz/F (Rattus norvegicus [8]): 41 L/kg; ED80 (Rattus norvegicus [11]): 50 µg/mL (≈ 73.3 µM); inhibition (Rattus norvegicus [9]): Active; ED80 (Rattus norvegicus [12]): 60 nM; ED80 (Rattus norvegicus [13]): 0.6 µg/kg
8 | Cc1cc(C(=O)N[C@H]2CC[C@@H](NC(=O)c3cc(F)cnc3Oc3cccc(-c4ccc(CN5C[C@@H](C)N[C@@H](C)C5)c(O)c4)c3)CC2)nn1C | – | – | 0.12 | 890 (≈ 596 µg/mL) | 2.4 | –
9 | Cc1nc(C(=O)N[C@H]2CC[C@@H](NC(=O)c3cc(F)cnc3Oc3cccc(-c4ccc(CN5C[C@@H](C)N[C@@H](C)C5)cc4)c3)CC2)cs1 | – | – | – | – | – | pIC50 [1]: 10.2
10 | Cc1cc(C(=O)N[C@H]2CC[C@@H](NC(=O)c3cc(F)cnc3Oc3cccc(-c4cccc(CN5C[C@@H](C)N[C@@H](C)C5)c4O)c3)CC2)nn1C | – | 3.16 | 0.091 | 470 (≈ 315 µg/mL) | 2.8 | –
11 | Cc1cc(C)n2ncc(C(=O)N[C@H]3CC[C@@H](NC(=O)c4cc(F)cnc4Oc4cccc(-c5ccc(O)cc5CN5CCOCC5)c4)CC3)c2n1 | 0.0501 | – | – | – | – | –
12 | CN(C)Cc1cc(O)ccc1-c1cccc(Oc2ncc(F)cc2C(=O)N[C@H]2CC[C@@H](NC(=O)c3cccc4oc(=O)[nH]c34)CC2)c1 | 20 | – | – | – | – | –
13 | C[C@@H]1CN(Cc2ccc(-c3cccc(Oc4ncc(F)cc4C(=O)N[C@H]4CC[C@@H](NC(=O)c5cc6ccccn6n5)CC4)c3)cc2)C[C@H](C)N1 | – | 0.0794 | 0.045 | 580 (≈ 392 µg/mL) | 2.7 | inhibition (Rattus norvegicus [10]): Active; clearance [5]: 58 mL/min/kg; Vd [6]: 13 L/kg; half-life [7]: 5.8 h; IC50 (Cytochrome P450 3A4): 398 nM; IC50 (Cytochrome P450 2C9): > 1000 nM; Vz/F (Rattus norvegicus [8]): 30 L/kg
14 | Cc1cc(C(=O)N[C@H]2CC[C@@H](NC(=O)c3cc(F)cnc3Oc3cccc(-c4cc(O)cc(CN5C[C@@H](C)N[C@@H](C)C5)c4)c3)CC2)nn1C | – | 0.398 | 0.35 | > 1500 | 2.2 | –
15 | Cc1csc(C(=O)N[C@H]2CC[C@@H](NC(=O)c3cc(F)cnc3Oc3cccc(-c4ccc(CN5C[C@@H](C)N[C@@H](C)C5)cc4CN4CCOCC4)c3)CC2)n1 | – | – | – | – | – | inhibition (Rattus norvegicus [10]): Active; inhibition (Rattus norvegicus [14]): Active
16 | Cc1csc(C(=O)N[C@H]2CC[C@@H](NC(=O)c3cc(F)cnc3Oc3cccc(-c4ccc(CN5C[C@@H](C)N[C@@H](C)C5)cc4CN4CCOCC4)c3)CC2)n1.O=C(O)C(F)(F)F | – | – | – | > 1400 | – | –
17 | Cc1cc(C(=O)N[C@H]2CC[C@@H](NC(=O)c3cc(F)cnc3Oc3cccc(-c4ccc(CN5C[C@@H](C)N[C@@H](C)C5)cc4)c3)CC2)nn1C | – | 0.1 | 0.11 | 1300 (≈ 850 µg/mL) | 2.4 | –
18 | CN(C)Cc1cc(O)ccc1-c1cccc(Oc2ncc(F)cc2C(=O)N[C@H]2CC[C@@H](NC(=O)c3cccc4ocnc34)CC2)c1 | 0.316 | – | – | – | – | –
19 | O=C(N[C@H]1CC[C@@H](NC(=O)c2nc3ccccc3[nH]c2=O)CC1)c1cc(F)cnc1Oc1cccc(-c2ccc(O)cc2CN2CCOCC2)c1 | 0.316 | – | – | – | – | –
20 | Cc1cc(C(=O)N[C@H]2CC[C@@H](NC(=O)c3cc(F)cnc3Oc3cccc(-c4cccc(CN5C[C@@H](C)N[C@@H](C)C5)c4)c3)CC2)nn1C | – | 0.0794 | 0.18 | > 1500 | 2.1 | –
